Laboratory results reported in PMC3062473 (ChemMedChem, 2010).
pIC50, pKi: −log10 of the molar value.

Columns and labels:
[1] = Aqueous degradation study by LCMS over 96 hours; format: physicochemical; conditions: up to 96 hours
caspase 1 [2] = target: T1, caspase 1 (Homo sapiens, UniProt P29466); conditions: read-out: Ki caspase 1; cited from earlier work
T1 sequence (P29466 120-297 limits assumed): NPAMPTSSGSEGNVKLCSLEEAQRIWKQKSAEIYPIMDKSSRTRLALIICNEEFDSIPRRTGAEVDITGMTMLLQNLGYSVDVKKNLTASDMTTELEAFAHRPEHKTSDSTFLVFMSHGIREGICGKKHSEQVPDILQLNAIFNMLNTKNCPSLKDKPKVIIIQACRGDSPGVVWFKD
T1 sequence (P29466 317-404 limits assumed): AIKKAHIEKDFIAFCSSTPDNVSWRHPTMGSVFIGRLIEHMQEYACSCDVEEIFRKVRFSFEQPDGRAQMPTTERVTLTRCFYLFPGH

cathepsin B = conditions: cited from earlier work
Caspase 9 [3] = target: T2, Caspase 9 (Homo sapiens, UniProt P55211); conditions: read-out: Ki caspase 9; cited from earlier work
T2 sequence (P55211 1-315 limits assumed): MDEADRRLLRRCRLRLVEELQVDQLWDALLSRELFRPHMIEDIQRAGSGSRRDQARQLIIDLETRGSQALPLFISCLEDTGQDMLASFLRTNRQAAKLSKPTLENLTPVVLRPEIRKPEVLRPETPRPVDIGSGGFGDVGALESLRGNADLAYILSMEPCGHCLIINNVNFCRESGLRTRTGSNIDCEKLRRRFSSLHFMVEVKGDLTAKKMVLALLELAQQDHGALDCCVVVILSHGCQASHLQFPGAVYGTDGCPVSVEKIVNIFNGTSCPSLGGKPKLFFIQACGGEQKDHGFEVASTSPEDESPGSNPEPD
T2 sequence (P55211 331-416 limits assumed): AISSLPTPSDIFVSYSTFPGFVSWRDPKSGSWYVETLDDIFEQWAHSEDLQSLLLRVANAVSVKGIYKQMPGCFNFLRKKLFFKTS

Caspase 8 [4] = target: T3, Caspase 8 (Homo sapiens, UniProt Q14790); experiment: Reaction Biology caspase panel; format: biochemical; conditions: read-out: Caspase 8 IC50; (Z-LEHD)2-R110 substrate; three separate experiments
T3 sequence (Q14790 217-374 limits assumed): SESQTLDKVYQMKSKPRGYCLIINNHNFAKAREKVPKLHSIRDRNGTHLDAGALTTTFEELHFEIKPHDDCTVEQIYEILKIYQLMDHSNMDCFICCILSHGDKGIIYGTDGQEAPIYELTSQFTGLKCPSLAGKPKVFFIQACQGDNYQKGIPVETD
T3 sequence (Q14790 385-479 limits assumed): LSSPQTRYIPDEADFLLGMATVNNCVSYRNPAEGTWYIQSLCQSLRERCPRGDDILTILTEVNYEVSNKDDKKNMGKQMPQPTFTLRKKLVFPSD

Caspase 3 [5] = target: T4, Caspase 3 (Homo sapiens, UniProt P42574); conditions: cited from earlier work
T4 sequence (P42574 29-175 limits assumed): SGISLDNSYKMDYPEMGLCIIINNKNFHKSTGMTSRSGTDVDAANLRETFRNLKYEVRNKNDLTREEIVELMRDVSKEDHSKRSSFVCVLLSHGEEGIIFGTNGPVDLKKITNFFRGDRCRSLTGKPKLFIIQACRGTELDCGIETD
T4 sequence (P42574 176-277 limits assumed): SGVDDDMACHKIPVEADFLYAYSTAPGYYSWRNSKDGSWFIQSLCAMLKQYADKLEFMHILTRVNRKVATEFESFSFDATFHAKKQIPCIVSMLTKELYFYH

[6] = Plasma protein binding, equilibrium dialysis in 100% plasma; format: in vitro ADME, human; conditions: human plasma, 100% plasma, equilibrium dialysis
caspase 1 [7] = target: T1, caspase 1; experiment: Reaction Biology caspase panel; format: biochemical; conditions: read-out: Caspase 1 IC50; (Z-LEHD)2-R110 substrate; three separate experiments
Microsomal stability = format: in vitro ADME, human; conditions: human, liver microsomes
Method in brief: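 Human microsomal stability, profiled by a contract lab alongside internal control compounds. Includes minus-NADPH and minus-compound control incubations.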

Caspase 3 [8] = target: T4, Caspase 3; experiment: Reaction Biology caspase panel; format: biochemical; conditions: read-out: Caspase 3 IC50; (Z-DEVD)2-R110 substrate; three separate experiments
Caspase 9 [9] = target: T2, Caspase 9; experiment: Reaction Biology caspase panel; format: biochemical; conditions: read-out: Caspase 9 IC50; (Z-LEHD)2-R110 substrate; three separate experiments
Caspase 14 = target: T5, Caspase 14 (Homo sapiens, UniProt P31944); experiment: Reaction Biology caspase panel; format: biochemical; conditions: read-out: Caspase 14 IC50; (Z-LEHD)2-R110 substrate; three separate experiments
T5 sequence (P31944 6-146 limits assumed): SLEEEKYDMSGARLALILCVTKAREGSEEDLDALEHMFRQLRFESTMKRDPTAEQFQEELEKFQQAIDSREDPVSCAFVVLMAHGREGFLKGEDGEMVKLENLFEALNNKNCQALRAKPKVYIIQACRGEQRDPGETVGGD
T5 sequence (P31944 153-242 limits assumed): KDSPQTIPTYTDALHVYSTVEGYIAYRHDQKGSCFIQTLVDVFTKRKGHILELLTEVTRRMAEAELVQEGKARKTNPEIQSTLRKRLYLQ

Caspase 7 [10] = target: T6, Caspase 7 (Homo sapiens, UniProt P55210); conditions: cited from earlier work
T6 sequence (P55210 24-198 limits assumed): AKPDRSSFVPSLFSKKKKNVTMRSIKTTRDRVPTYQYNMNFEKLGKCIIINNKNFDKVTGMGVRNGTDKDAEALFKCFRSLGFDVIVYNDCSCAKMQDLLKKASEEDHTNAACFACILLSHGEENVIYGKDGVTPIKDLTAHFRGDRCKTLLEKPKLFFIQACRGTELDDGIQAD
T6 sequence (P55210 207-303 limits assumed): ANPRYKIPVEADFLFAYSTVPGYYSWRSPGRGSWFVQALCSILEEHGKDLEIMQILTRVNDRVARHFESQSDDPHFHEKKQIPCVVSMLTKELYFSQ

granzyme B = conditions: cited from earlier work
Caspase 8 [11] = target: T3, Caspase 8; conditions: read-out: Ki caspase 8; cited from earlier work
Caspase 6 = target: T7, Caspase 6 (Homo sapiens, UniProt P55212); experiment: Reaction Biology caspase panel; format: biochemical; conditions: read-out: Caspase 6 IC50; (Z-DEVD)2-R110 substrate; three separate experiments
T7 sequence (P55212 24-179 limits assumed): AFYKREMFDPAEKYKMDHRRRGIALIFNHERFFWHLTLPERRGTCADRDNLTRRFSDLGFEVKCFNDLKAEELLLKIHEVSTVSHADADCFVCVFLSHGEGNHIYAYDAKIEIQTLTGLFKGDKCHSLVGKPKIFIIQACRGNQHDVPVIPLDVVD
T7 sequence (P55212 194-293 limits assumed): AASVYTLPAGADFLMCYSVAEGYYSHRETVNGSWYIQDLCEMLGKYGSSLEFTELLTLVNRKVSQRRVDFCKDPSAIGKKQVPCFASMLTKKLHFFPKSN

Caspase 7 [12] = target: T6, Caspase 7; experiment: Reaction Biology caspase panel; format: biochemical; conditions: read-out: Caspase 7 IC50; (Z-DEVD)2-R110 substrate; three separate experiments

For `CC(C)(C)[C@H](NC(=O)c1ccc(N)c(Cl)c1)C(=O)N1CCC[C@H]1C(=O)N[C@H](C=O)CC(=O)O` [Compound 2b, reference compound], the “aqueous stability (in words)” value ([1]; acidic (pH 2)) was “very stable”, the “aqueous stability (in words)” value ([1]; basic (pH 8)) was “moderate” and the “aqueous stability (in words)” value ([1]; neutral (pH 7)) was “very stable”. For the same molecule, the pKi (caspase 1 [2]) was over 9.00, the “activity against cathepsin B” value (cathepsin B) was “little activity” and the pKi (Caspase 9 [3]) was 5.99. For the same molecule, the pIC50 (Caspase 8 [4]) was 8.48, the “activity against caspase 3” value (Caspase 3 [5]) was “little activity” and the “Protein Binding fraction unbound” value [6] was 0.420. For the same molecule, the pIC50 (caspase 1 [7]) was 9.69, the “Microsomal Stability CLint” value (Microsomal stability) was 6.72 μL/min/mg protein and the “Microsomal Stability t1/2” value (Microsomal stability) was 3.43 h. The pIC50 (Caspase 3 [8]) was under 5.00, the pIC50 (Caspase 9 [9]) was 8.29 and the pIC50 (Caspase 14) was 7.23. The “activity against caspase 7” value (Caspase 7 [10]) was “little activity”, the “activity against granzyme B” value (granzyme B) was “little activity” and the pKi (Caspase 8 [11]) was 7.00. For the same molecule, the pIC50 (Caspase 6) was under 5.00 and the pIC50 (Caspase 7 [12]) was under 5.00.
